Only some compounds are listed: those with a hit (about 3.7% of all), similar ones and a draw of the others.
EP2 antag – blocks the human prostaglandin E2 receptor EP2; P43116; inhibition, % at 25 µM; C6 glioma cells expressing human EP2, cAMP TR-FRET; cells stimulated with saturating PGE2; actives 0.52% (n = 260,000);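 active = percent inhibition above 40 after rounding to a whole number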;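 also: rat C6 glioma host cells with rolipram phosphodiesterase inhibitor present; the protocol text gives 20 µM as final concentration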
OX1R antag-1 – blocks the human orexin 1 receptor | O43613 | OX1R-expressing cells, FRET antagonist read-out | inhibition, % at 6.6 µM | actives 1.8% (n = 330,000) | AID 485270; in the data active = inhibition mostly above about 38%, no sharp cut-off; inactive = mostly below about 40%;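 also: 0% = agonist challenge alone and 100% = reference antagonist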
Target sequence (O43613 whole entry, looked up): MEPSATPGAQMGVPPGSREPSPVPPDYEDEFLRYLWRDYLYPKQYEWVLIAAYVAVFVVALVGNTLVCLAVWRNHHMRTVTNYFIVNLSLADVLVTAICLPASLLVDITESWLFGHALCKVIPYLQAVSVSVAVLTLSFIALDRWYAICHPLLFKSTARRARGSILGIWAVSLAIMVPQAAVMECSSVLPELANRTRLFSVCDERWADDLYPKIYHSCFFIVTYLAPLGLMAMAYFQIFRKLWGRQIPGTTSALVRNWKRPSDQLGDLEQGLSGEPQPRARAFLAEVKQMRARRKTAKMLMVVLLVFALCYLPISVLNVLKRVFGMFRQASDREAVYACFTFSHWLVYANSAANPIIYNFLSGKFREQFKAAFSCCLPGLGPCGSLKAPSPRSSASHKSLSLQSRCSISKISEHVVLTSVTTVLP
OX1R antag-2 – human HCRTR1 antagonism; O43613; CHO/OX1R cells, Fluo-8 calcium fluorescence, orexin A; inhibition, % at 5 µM; actives 0.43% (n = 330,000); AID 434989;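 active = inhibition above its plate's threshold, mean inhibition of all tested compounds on the plate plus 3 SD, cut at about 37% in these data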;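 also: 0% = orexin A challenge wells and 100% = SB-334867-A antagonist wells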
EP2 mod – modulators of human EP2 prostaglandin E2 receptor; P43116; AID 940; actives 0.83% (n = 260,000); induction, % at 25 µM; EP2-expressing cells, cAMP HTRF FRET, PGE2 co-stimulation;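 active = compounds whose cAMP rise, as percent of the full-agonist control response, exceeds 60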;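 also: rat C6 glioma line stably carrying human EP2 under a CMV promoter; the protocol text gives 20 µM as final concentration; 100% = response of wells given 1 µM PGE2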
GPR7 antag – blocks human GPR7 receptor signaling | P48145 | GPR7-expressing cells, fluorescence antagonist assay | inhibition, % at 4.4 µM | actives 1.1% (n = 290,000) | AID 1861; in the data active = inhibition above about 16%, passing the limit was not always enough;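 also: cells stimulated with the agonist NPW; 0% = agonist with vehicle and 100% = vehicle without agonist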
CHO parental Ca – counter-screen for OX1R antagonists: effect in parental CHO cells; inhibition, % at 5.6 µM; AID 463079; parental CHO-K1, ATP-induced calcium, Fluo-8 fluorescence; actives 0.63% (n = 330,000);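 active = inhibition above that plate's mean sample inhibition plus 3 SD, cut at about 26% in these data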;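 also: 0% = ATP-challenged DMSO wells and 100% = DMSO wells without ATP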
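Test system: untransfected parental CHO cell line. Compound: one dose, 5.6 µM nominal. Detection: intracellular calcium via Fluo-8 no-wash fluorescent dye. Measure: % inhibition. Benchmarks: ATP-challenged DMSO wells low, unchallenged DMSO wells high.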
OX1R HTRF conf – confirmation of human orexin 1 receptor antagonists, HTRF format. shares compounds with OX1R antag-1. OX1R-expressing cells, HTRF antagonist assay. inhibition, % at 6.6 µM. actives 49% (n = 1,800). AID 492964; in the data active = inhibition above about 55%;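 also: CHO cells expressing OX1R stimulated with orexin A at about EC80; 0% = agonist challenge alone and 100% = reference antagonist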
CHO-K1 HTRF cnt – signal in parental CHO-K1 cells, OX1R antagonist counter-screen | AID 493232 | HTRF counterscreen | actives 48% (n = 1,800) | shares compounds with OX1R antag-1 | inhibition, % at 6.6 µM; in the data active = inhibition above about 17%;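 also: 0% = agonist challenge with vehicle and 100% = vehicle alone without agonist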
* marks the source's active call; other numbers are inactive results; · = no result shown; + = active, no number.

SMILES	EP2 antag	OX1R antag-1	OX1R antag-2	EP2 mod	GPR7 antag	CHO parental Ca	OX1R HTRF conf	CHO-K1 HTRF cnt
CC1=CC(=NOC(=O)c2cccc([N+](=O)[O-])c2)C=C(C)C1=O	10.1	118.3*	-0.6	-14.6	-7.5	0.1	23.4	17.8*
CC(C)c1nn2c(N)c(/C=C3\C=Nc4ccccc43)c(=O)nc2s1	1.8	81.7*	2.3	3.9	-21.4	-11.1	65.9*	9.3
O=C(NN(c1ccccc1)c1ccccc1)c1ccc([N+](=O)[O-])o1	3.4	10.0	-14.2	-67.0	3.0	-16.1	·	·
COC(=O)C1(C)CCc2cc(OC)ccc2C1=O (stereo unspecified)	7.2	6.0	-5.5	-11.6	-11.8	2.7	·	·
CCOC(=O)C(C)/C(C)=N\Nc1ccc([N+](=O)[O-])cc1[N+](=O)[O-] (stereo unspecified)	5.5	85.4*	16.4	-32.3	-7.8	16.7	43.6	19.2*
CNc1ccc(C(=O)c2ccccc2C(=O)O)cc1[N+](=O)[O-]	6.0	79.6*	-21.0	-0.1	-1.2	0.9	24.7	35.7*
CC1CCN(C(=O)Cn2c3ccc(F)cc3c3nc4n(c(=O)c32)CCCS4)CC1	·	90.7*	-22.3	·	-5.7	-11.1	20.2	7.4
CCN1C(=O)/C(=C2/SC(C)=C(C)N2CC)SC1=S	5.1	96.0*	10.7	7.7	-5.7	-15.8	83.8*	7.2
CCCOc1cccc(NC(=O)c2cc(C)oc2C)c1	17.6	77.7*	-47.5	-39.7	-10.0	-34.6	19.9	13.2
CCN(CC)S(=O)(=O)c1cccc(C(=O)N[C@@H](C)c2nc3ccccc3[nH]2)c1	1.5	18.6	-13.5	-0.5	-13.7	-17.0	·	·
c1cc2c3c(cccc3c1)C(N1CCCCC1)=N2	11.3	68.1	-16.1	-2.6	1.3	-18.5	·	·
CCOc1ccc(N(CC(=O)NCCSc2ccccn2)S(=O)(=O)c2ccc(Cl)cc2)cc1	·	15.2	-36.7	·	-20.2	-36.2	·	·
CC(C)(Oc1ccc(Cl)cc1)C(=O)Nc1ncccn1	12.5	4.1	-12.3	-28.0	-3.5	-9.7	·	·
CC(C)CN(C(=O)c1cc([N+](=O)[O-])cc([N+](=O)[O-])c1)C1CCS(=O)(=O)C1 (stereo unspecified)	·	91.3*	-5.7	·	·	-6.4	69.9*	50.2*
Cc1sc2nc(C)n(C3CCN(C(=O)Cc4ccccc4F)CC3)c(=O)c2c1C	4.6	·	·	16.9	·	·	·	·
COC(=O)c1c(NC(=O)c2ccccc2Cl)sc(C(=O)NC2CCCCC2)c1C	11.9	·	·	-29.1	·	·	·	·
COc1ccc(NC(=O)c2cc3ccc(O)cc3o/c2=N\O)cc1	·	85.4*	8.8	·	14.1	-1.8	75.7*	9.3
O=C(C1CCCC1)N1C2CCC1CC(c1ccc(F)cc1)C2 (stereo unspecified)	·	·	·	-10.1	·	·	·	·
Cc1noc(C)c1S(=O)(=O)Nc1ccc(O)c2c(=O)cc(-c3ccccc3Cl)oc12	11.0	85.2*	24.9	-1.3	·	-7.3	93.2*	0.8
COc1cccc(/C=N/NC(=O)C(=O)Nc2ccccc2OC(F)(F)C(F)F)c1O	12.1	96.5*	-2.2	-4.4	0.1	-13.9	93.3*	9.4
COC(=O)C1CCN(C2=C(NS(=O)(=O)c3ccc(Cl)cc3)C(=O)c3ccccc3C2=O)CC1	12.6	97.6*	-27.0	-7.6	11.7	-7.8	46.3	59.4*
NS(=O)(=O)c1ccc(N=C2C(=O)Nc3ccccc32)cc1	5.6	23.3	-18.5	-8.1	-3.9	-6.3	·	·
CS(=O)(=O)N(CC(=O)NCC1CCCO1)c1ccccc1 (stereo unspecified)	4.3	·	·	16.6	·	·	·	·
O=C(CN1c2cccc3cccc(c23)S1(=O)=O)Nc1cccc(S(=O)(=O)N2CCOCC2)c1	4.4	6.5	-15.0	6.6	-14.4	9.9	·	·
O=C(O)c1ccc([N+](=O)[O-])c2c1C(=O)c1ccccc1C2=O	·	101.0*	12.5	·	·	1.0	69.0*	103.9*
SMILES	EP2 antag	OX1R antag-1	OX1R antag-2	EP2 mod	GPR7 antag	CHO parental Ca	OX1R HTRF conf	CHO-K1 HTRF cnt
Cc1cc(C=C2C(=O)c3ccccc3C2=O)c(C)n1C	4.6	92.1*	9.7	-15.1	-2.9	-8.4	38.2	14.1
Cc1ccccc1NC(=O)CSc1nnc2ccc(-c3ccncc3)nn12	·	79.4*	-18.0	·	·	-14.3	30.1	35.9*
N#Cc1cc2c(=O)n3ccccc3nc2n(CCCn2ccnc2)c1=N	8.0	81.6*	-22.3	·	10.8	-4.4	47.7	68.2*
CC1=C(C(=O)OCc2ccccc2)C(c2ccc(Cl)cc2Cl)NC(=O)N1CCCC(=O)O (stereo unspecified)	5.2	26.6	-3.1	31.1	-3.9	-12.1	·	·
CCN=C(N/N=C/c1ccc([N+](=O)[O-])cc1)SC	5.7	88.4*	-25.6	-16.5	17.8	5.3	36.9	51.2*
CCN(CC)C1=NS(=O)(=O)c2cc([N+](=O)[O-])ccc21	5.4	+	-11.8	-3.1	-3.5	0.6	47.6	97.3*
COc1ccc(C)cc1NC(=O)CN(c1ccc(F)cc1)S(C)(=O)=O	8.4	2.1	-22.9	10.6	18.0	-11.1	·	·
COCCn1c(=N)c(C(=O)NCc2ccco2)cc2c(=O)n3ccccc3nc21	8.0	166.6*	-35.4	-9.0	-8.7	-15.5	53.9	71.6*
COc1ccccc1OCc1nnc(SCC(=O)Nc2cccc(Cl)c2C)n1C	14.7	·	·	2.3	·	·	·	·
O=C(COc1ccc(C(=S)N2CCCC2)cc1)Nc1ccccc1C(F)(F)F	·	82.9*	18.7	·	-10.7	-13.5	72.1*	15.8
COc1ccccc1C(=O)NCCCCNC(=O)c1ccccc1OC	·	79.3*	14.0	·	·	-9.8	59.1*	0.7
CC(=O)Nc1ccc(NC(=O)C(C)OC(=O)C(C)SCC(=O)Nc2ccc(C)cc2)cc1 (stereo unspecified)	·	82.5*	-0.8	·	·	11.4	75.1*	3.5
CN(CCO)c1cc(NCCCN2CCC(Cc3ccccc3)CC2)c2nonc2c1[N+](=O)[O-]	6.2	84.8*	-19.0	-21.5	-9.8	-30.4	62.7*	47.3*
COc1cc(NC(=O)CC2NCCNC2=O)cc(OC)c1 (stereo unspecified)	5.0	8.9	-9.7	5.2	-1.1	5.0	·	·
CCOC(=O)c1cnc2c(ccc3ccccc32)c1Cl	·	8.0	-15.1	·	-21.3	-13.2	·	·

Screens: PubChem BioAssay, several laboratories
